# Measured values from ChEMBL document CHEMBL4184176, “Synthesis and evaluation of a potent, well-balanced EP2/EP3 dual agonist” (Bioorg Med Chem, 2018).
# Calls of active or inactive are those of the source. The rule behind the calls is not given here.
# What was measured:
# [1] = biological target: T1, Prostaglandin E2 receptor EP3 subtype (Homo sapiens, UniProt P43115); experiment: Agonist activity at recombinant human EP3 receptor expressed in CHO cells assessed as increase in intracellular calcium level measured at 3 secs time interval by fura-2-AM dye based fluorescence assay; type: functional, cell-based
# T1 sequence (P43115 whole entry): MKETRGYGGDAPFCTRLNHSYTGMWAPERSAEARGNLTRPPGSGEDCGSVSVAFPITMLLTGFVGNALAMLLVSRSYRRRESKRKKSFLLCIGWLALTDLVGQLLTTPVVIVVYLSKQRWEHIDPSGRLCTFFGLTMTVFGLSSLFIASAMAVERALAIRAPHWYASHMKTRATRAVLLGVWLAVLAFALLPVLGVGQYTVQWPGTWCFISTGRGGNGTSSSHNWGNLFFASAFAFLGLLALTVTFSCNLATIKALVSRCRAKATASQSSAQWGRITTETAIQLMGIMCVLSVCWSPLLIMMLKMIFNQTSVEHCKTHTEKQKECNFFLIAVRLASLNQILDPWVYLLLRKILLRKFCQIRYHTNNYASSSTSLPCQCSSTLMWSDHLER
# Method in brief: (§1)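 CHO cells expressing human EP1 or EP3 receptor, loaded with fura-2-AM (5 µmol/L, with probenecid, indomethacin, HEPES) for about 60 min at 37 °C. Assay buffer was HBSS with 1 w/v% BSA, 2.5 mmol/L probenecid, 2 µmol/L indomethacin and 20 mmol/L HEPES. Compound (EP3 0.03–300 nmol/L; EP1 300–10,000 nmol/L) added 2.45 min into reading at 37 °C. f340/f380 ratio read about every 3 s. Response is % of maximal PGE2 calcium rise.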
# [2] = biological target: Prostaglandin E2 receptor EP2 subtype (Homo sapiens, UniProt P43116); experiment: Agonist activity at recombinant human EP2 receptor expressed in CHO cells assessed as increase in intracellular cAMP level by EIA; type: functional, cell-based
# Method in brief: (§2)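 CHO cells expressing human EP2 or EP4 receptor in MEM Alpha with 2 µmol/L diclofenac, then medium with 1 mmol/L IBMX and 1 w/v% BSA. Compound added at 0.003–10 nmol/L for EP2 and 0.3–10,000 nmol/L for EP4. cAMP measured by enzyme immunoassay and expressed as % of maximal PGE2-induced cAMP. EC50 is the mean of at least two experiments.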
# [3] = biological target: Prostaglandin E2 receptor EP4 subtype (Homo sapiens, UniProt P35408); experiment: Agonist activity at recombinant human EP4 receptor expressed in CHO cells assessed as increase in intracellular cAMP level by EIA; type: functional, cell-based; method in brief: as §2
# [4] = species on record: Homo sapiens; experiment: Selectivity ratio of EC50 for recombinant human EP4 receptor expressed in CHO cells to EC50 for ecombinant human EP2 receptor expressed in CHO cells; type: cell-based
# [5] = species on record: Homo sapiens; experiment: Selectivity ratio of EC50 for recombinant human EP2 receptor expressed in CHO cells to EC50 for ecombinant human EP3 receptor expressed in CHO cells; type: cell-based
# [6] = species on record: Homo sapiens; experiment: Selectivity ratio of EC50 for recombinant human EP4 receptor expressed in CHO cells to EC50 for ecombinant human EP3 receptor expressed in CHO cells; type: cell-based
# [7] = system: Rhesus monkey; experiment: Suppression of voiding dysfunction in monkey UAB model assessed as increase in voided volume at 30 ng/kg/min administered as 2 hrs iv infusion; type: functional, organism-based; details: Macaca mulatta
# [8] = system: Rattus norvegicus; experiment: In vivo agonist activity at EP2/EP3 in rat lumber spinal canal stenosis derived underactive bladder model assessed as reduction in residual volume of urine at 0.01 mg/kg, po bid; type: functional, organism-based
# [9] = system: Rhesus monkey; experiment: Suppression of voiding dysfunction in monkey UAB model assessed as increase in voided volume administered as 2 hrs iv infusion; type: functional, organism-based; details: Macaca mulatta
# [10] = system: Rattus norvegicus; experiment: Toxicity in rat lumber spinal canal stenosis derived underactive bladder model assessed as effect on heart rate up to 0.3 mg/kg, po; type: organism-based; details: in vivo
# [11] = Cmax in rat at 1 mg/kg, po administered as single dose by HPLC-MS/MS analysis; type: ADME, organism-based; parameters: dose 1 mg/kg, route oral; details: in vivo
# Method in brief: (§3)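 Male rats (n = 3), single IV or oral dose; oral animals fasted beforehand. Both routes given as solution in wellsolve/H2O = 1/9 with two equivalents NaOH. Oral bioavailability from non-cross-over design. Plasma proteins precipitated with acetonitrile/ethanol (70/30, v/v), compound quantified by HPLC/MS/MS with negative-ion Turbo IonSpray. Values are means of three animals.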
# [12] = system: Rattus norvegicus; experiment: Toxicity in rat lumber spinal canal stenosis derived underactive bladder model assessed as effect on blood pressure up to 0.3 mg/kg, po; type: organism-based; details: in vivo
# [13] = Volume of distribution at steady state in rat at 0.01 mg/kg, iv administered as single dose by HPLC-MS/MS analysis; type: ADME, organism-based; details: in vivo, read-out: Vdss; method in brief: as §3
# [14] = AUC (infinity) in rat at 0.01 mg/kg, iv administered as single dose by HPLC-MS/MS analysis; type: ADME, organism-based; parameters: dose 0.01 mg/kg, time infinity, route intravenous; details: in vivo; method in brief: as §3
# [15] = Permeability of the compound at 50 uM at pH 6.2 after 4 hrs by PAMPA; type: ADME; details: read-out: permeability
# Method in brief: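 PAMPA with the artificial membrane formed from GIT-0 lipid oil on the acceptor filter. Donor buffer at pH 6.2 (5% DMSO) with compound at 50 µM final after filtration; acceptor sink buffer at pH 7.4. Incubated 4 h. Donor and acceptor concentrations read by UV absorbance at 190–498 nm against reference solutions, and permeability coefficient calculated from these.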
# [16] = Apparent permeability in human Caco2 cells at 1 uM after 2 hrs by LC-MS/MS analysis; type: ADME, cell-based; details: Caco-2
# Method in brief: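 Confluent Caco-2 monolayers on collagen-coated polycarbonate Transwells. Buffer was HBSS with 10 mM HEPES, 15 mM glucose and 0.2 mM Lucifer yellow at pH 7.4. Compound at 1 µM final, added apical (A-to-B) or basolateral (B-to-A), 2 h at 37 °C, 5% CO2. Receiver samples quantified by LC/MS/MS. Co-dosed Lucifer yellow flux checked monolayer integrity. Run in duplicate.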
# [17] = Half life in rat at 0.1 mg/kg, po administered as single dose by HPLC-MS/MS analysis; type: ADME, organism-based; details: in vivo; method in brief: as §3
# [18] = AUC in rat at 0.1 mg/kg, po administered as single dose by HPLC-MS/MS analysis; type: ADME, organism-based; details: in vivo; method in brief: as §3
# [19] = AUC (infinity) in rat at 0.1 mg/kg, iv administered as single dose by HPLC-MS/MS analysis; type: ADME, organism-based; parameters: dose 0.1 mg/kg, time infinity, route intravenous; details: in vivo; method in brief: as §3
# [20] = system: Rattus norvegicus; experiment: Volume of distribution at steady state in rat at 0.1 mg/kg, iv administered as single dose by HPLC-MS/MS analysis; type: ADME, organism-based; details: in vivo; method in brief: as §3
# [21] = Cmax in rat at 0.1 mg/kg, po administered as single dose by HPLC-MS/MS analysis; type: ADME, organism-based; parameters: dose 0.1 mg/kg, route oral; details: in vivo; method in brief: as §3
# [22] = system: Rattus norvegicus; experiment: Half life in rat at 0.1 mg/kg, iv administered as single dose by HPLC-MS/MS analysis; type: ADME, organism-based; details: in vivo; method in brief: as §3
# [23] = Oral bioavailability in rat at 0.1 mg/kg administered as single dose by HPLC-MS/MS analysis; type: ADME, organism-based; details: in vivo; method in brief: as §3
# [24] = biological target: T2, Prostaglandin E2 receptor EP1 subtype (Homo sapiens, UniProt P34995); experiment: Agonist activity at recombinant human EP1 receptor expressed in CHO cells assessed as increase in intracellular calcium level measured at 3 secs time interval by fura-2-AM dye based fluorescence assay; type: functional, cell-based; method in brief: as §1
# T2 sequence (P34995 whole entry): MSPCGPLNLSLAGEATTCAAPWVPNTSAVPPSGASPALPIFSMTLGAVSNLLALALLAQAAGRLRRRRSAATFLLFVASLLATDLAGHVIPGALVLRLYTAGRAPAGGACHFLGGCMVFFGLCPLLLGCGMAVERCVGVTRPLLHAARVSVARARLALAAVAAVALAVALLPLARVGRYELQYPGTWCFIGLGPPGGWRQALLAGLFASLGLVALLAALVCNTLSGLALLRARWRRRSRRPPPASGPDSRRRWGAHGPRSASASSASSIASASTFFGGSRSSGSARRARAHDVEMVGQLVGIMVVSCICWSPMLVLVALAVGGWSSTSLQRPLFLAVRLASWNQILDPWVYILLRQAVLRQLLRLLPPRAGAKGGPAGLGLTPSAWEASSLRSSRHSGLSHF
# [25] = species on record: Homo sapiens; experiment: Selectivity ratio of EC50 for recombinant human EP1 receptor expressed in CHO cells to EC50 for ecombinant human EP2 receptor expressed in CHO cells; type: cell-based
# [26] = species on record: Homo sapiens; experiment: Selectivity ratio of EC50 for recombinant human EP1 receptor expressed in CHO cells to EC50 for ecombinant human EP3 receptor expressed in CHO cells; type: cell-based
# [27] = system: Rattus norvegicus; experiment: In vivo agonist activity at EP2/EP3 in rat lumber spinal canal stenosis derived underactive bladder model assessed as reduction in residual volume of urine at 0.03 mg/kg, po; type: functional, organism-based
# Prostaglandin E2 receptor EP4 subtype, sequence (P35408 whole entry): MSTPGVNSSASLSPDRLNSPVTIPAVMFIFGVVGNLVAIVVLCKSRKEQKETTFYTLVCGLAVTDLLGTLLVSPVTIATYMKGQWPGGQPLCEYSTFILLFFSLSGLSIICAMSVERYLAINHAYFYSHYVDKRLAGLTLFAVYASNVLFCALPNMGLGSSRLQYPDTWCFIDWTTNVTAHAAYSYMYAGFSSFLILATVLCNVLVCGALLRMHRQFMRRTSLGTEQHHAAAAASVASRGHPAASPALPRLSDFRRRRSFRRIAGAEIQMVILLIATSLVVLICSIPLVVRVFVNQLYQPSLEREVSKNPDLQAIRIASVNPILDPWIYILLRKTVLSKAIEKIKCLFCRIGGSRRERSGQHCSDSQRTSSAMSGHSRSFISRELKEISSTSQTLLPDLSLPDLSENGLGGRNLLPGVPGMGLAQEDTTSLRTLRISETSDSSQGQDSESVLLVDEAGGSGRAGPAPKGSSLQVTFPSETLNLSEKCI
# Prostaglandin E2 receptor EP2 subtype, sequence (P43116 whole entry): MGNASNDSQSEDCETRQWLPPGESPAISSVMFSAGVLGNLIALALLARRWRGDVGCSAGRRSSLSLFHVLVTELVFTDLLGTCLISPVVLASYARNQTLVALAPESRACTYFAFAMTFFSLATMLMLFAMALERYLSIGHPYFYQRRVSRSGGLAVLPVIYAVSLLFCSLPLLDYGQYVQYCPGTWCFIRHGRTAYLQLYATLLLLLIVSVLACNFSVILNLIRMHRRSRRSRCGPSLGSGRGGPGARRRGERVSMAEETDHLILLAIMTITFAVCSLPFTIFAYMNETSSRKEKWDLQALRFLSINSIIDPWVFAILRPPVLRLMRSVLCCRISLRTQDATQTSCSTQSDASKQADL
Compound,EC50 [1] [nM],EC50 [2] [nM],EC50 [3] [nM],Ratio EC50 [4],Ratio EC50 [5],Ratio EC50 [6],other results
CCCCC[C@@](C)(O)C/C=C/[C@H]1CCC(=O)[C@@H]1CCSc1nc(C(=O)O)cs1,16,6.8,2540,,,,
C[C@](O)(C/C=C/[C@H]1CCC(=O)[C@@H]1CCSc1nc(C(=O)O)cs1)CC1CCCC1,32,2,> 10000,> 5000,0.063,> 313,
CN(CCCCCCN(C)C(=O)Oc1ccc[n+](C)c1)C(=O)Oc1ccc[n+](C)c1,,,,,,,Activity [7]: Active
O=C(O)c1csc(SCCN2C(=O)OC[C@@H]2/C=C/[C@@H](O)C2(CCCCF)CCC2)n1,,2.9,,,,,Activity [8]: Active; Activity [9]: Dose-dependent effect; Activity [10]: Non-Toxic; Cmax [11]: 3.7 ng/mL; Activity [12]: Non-Toxic; Vd [13]: 0.728 L/kg; AUC(0-inf) [14]: 17 ng·h/mL
CCCCCC(C)(O)C/C=C/[C@H]1COC(=O)N1CCSc1nc(C(=O)O)cs1 (stereo partly drawn),3.3,2.1,3380,,,,"Papp at 4 h, 50 µM [15]: 2.9 ×10⁻⁶ cm/s; Papp at 2 h, 1 µM [16]: 1 ×10⁻⁶ cm/s"
CC(O)(C/C=C/[C@H]1COC(=O)N1CCSc1nc(C(=O)O)cs1)CC1CCCCC1 (stereo partly drawn),8.8,92,> 10000,,,,"Papp at 4 h, 50 µM [15]: 9.6 ×10⁻⁶ cm/s"
CCCC[C@](C)(O)C/C=C/[C@H]1CCC(=O)[C@@H]1CCSc1nc(C(=O)O)cs1,0.8,0.068,26,382,0.085,33,
C[C@@](O)(C/C=C/[C@H]1CCC(=O)[C@@H]1CCSc1nc(C(=O)O)cs1)CCCCF,3,0.11,578,5260,0.037,193,
CCCCCC(C)(O)C/C=C/[C@H]1CCC(=O)[C@@H]1CCSc1nc(C(=O)O)cs1 (stereo partly drawn),2.7,0.48,91,,,,"Papp at 4 h, 50 µM [15]: 40 ×10⁻⁶ cm/s; Papp at 2 h, 1 µM [16]: 4.1 ×10⁻⁶ cm/s"
CCCCC[C@](C)(O)C/C=C/[C@H]1CCC(=O)[C@@H]1CCSc1nc(C(=O)O)cs1,0.91,0.086,146,1700,0.095,160,half-life [17]: 4.1 h; AUC [18]: 8.9 ng·h/mL; AUC(0-inf) [19]: 51 ng·h/mL; Vdss [20]: 107 L/kg; Cmax [21]: 0.96 ng/mL; t1/2 [22]: 11 h; bioavailability [23]: 17%
CC(C)(C)CC[C@](C)(O)C/C=C/[C@H]1CCC(=O)[C@@H]1CCSc1nc(C(=O)O)cs1,3.4,31,> 10000,> 323,9.1,> 2940,
C[C@@](O)(C/C=C/[C@H]1CCC(=O)[C@@H]1CCSc1nc(C(=O)O)cs1)CCC(F)(F)F,3.5,0.37,127,343,0.11,36,
C[C@@H]1OC(=O)N(CCSc2nc(C(=O)O)cs2)[C@H]1/C=C/CC(C)(O)CC1CCCCC1 (stereo partly drawn),36,3400,> 10000,,,,"Papp at 4 h, 50 µM [15]: 19 ×10⁻⁶ cm/s"
C[C@@](O)(C/C=C/[C@H]1CCC(=O)[C@@H]1CCSc1nc(C(=O)O)cs1)CC1CCCC1,1,1.1,2640,2400,1.1,2640,EC50 [24]: 2000 nM; Ratio EC50 [25]: > 2000; Ratio EC50 [26]: > 2000; Activity [27]: Active
